From ChEMBL document CHEMBL1817588, “Design and synthesis of 1,3-biarylsulfanyl derivatives as new anti-breast cancer agents” (Bioorg Med Chem, 2011)
pIC50: −log10 of the molar value. Activity calls are given as the source filed them. The calls are words filed in the database; no cut-off is given here.

Experiments:
Bone marrow cell [1] = experiment: Osteoclastogenesis activity in BALB/c mouse bone marrow cells assessed as inhibition of MCSF-induced TRAP gene expression at 1 uM after 7 days by RT-PCR analysis; format: functional, cell-based
Method in brief: (§1)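 Bone marrow from long bones of 4–6-week-old Balb/c mice, plated overnight in α-MEM with 10% FBS and M-CSF. Nonadherent cells then cultured with RANKL 50 ng/ml and M-CSF 10 ng/ml plus test agent 1 µM, medium changed every 2 d for 7 d. TRAP and RANK mRNA measured by qPCR after Trizol RNA extraction, expressed as fold change over vehicle.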

Rattus norvegicus [2] = experiment: Antiestrogenic activity in Sprague-Dawley rat assessed as inhibition of uterine weight gain administered as po daily once for 3 days relative to 17alpha-ethynylestradiol; format: functional
Method in brief: (§2)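 Immature female Sprague-Dawley rats given oral dosing once daily for 3 days on days 28–30 of age. Antiestrogenic arm co-dosed ethynylestradiol 0.02 mg/kg in 10% ethanol-water. Autopsy 24 h after last dose (day 31). Uterus excised, blotted and weighed, with vaginal opening and cornification also scored. Inhibition computed as (E − T)×100/E versus ethynylestradiol alone. Estrogenic gain expressed as percent increase over vehicle control.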

MDA-MB-231 = experiment: Antiproliferative activity against estrogen receptor-deficient human MDA-MB-231 cells […] after 48 hrs by MTT assay; format: functional, cell-based; settings: MDA-MB-231, 48 h
Method in brief: (§3)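 Cells seeded at 1×10^4/well in DMEM with 10% FBS for 24 h at 37 °C, then exposed to compounds for 48 h. MTT (5 mg/mL) added for 4 h. Formazan dissolved in DMSO and absorbance read at 540 nm. Routine culture used DMEM with 10% FBS, 5% CO2, reduced to 2% FBS for growth inhibition.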

Bone [3] = experiment: Antiosteoporotic activity in Sprague-Dawley rat [45Ca] pre-labeled bone assessed as inhibition of PTH-induced bone resorption after 96 hrs
Bone marrow cell [4] = experiment: Osteoclastogenesis activity in BALB/c mouse bone marrow cells assessed as inhibition of MCSF-induced RANK gene expression at 1 uM after 7 days by RT-PCR analysis; format: functional, cell-based; method in brief: as §1
Bone marrow cell [5] = experiment: Osteoclastogenesis activity in BALB/c mouse bone marrow cells assessed as inhibition of RANK-induced RANK gene expression at 1 uM after 7 days by RT-PCR analysis; format: functional, cell-based; method in brief: as §1
MCF7 = experiment: Antiproliferative activity against human MCF7 cells expressing estrogen receptor after 48 hrs by MTT assay; format: functional, cell-based; settings: MCF7, 48 h; method in brief: as §3
Ishikawa = experiment: Antiproliferative activity against human Ishikawa cells expressing estrogen receptor after 48 hrs by MTT assay; format: functional, cell-based; method in brief: as §3
Bone [6] = experiment: Antiosteoporotic activity in Sprague-Dawley rat [45Ca] pre-labeled bone assessed as inhibition of PTH-induced bone resorption after 96 hrs relative to control
Rattus norvegicus [7] = experiment: Antiimplantation activity in Sprague-Dawley albino rat at 20 mg/kg, po after 10 days; format: functional
Method in brief: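 Sperm-positive adult Sprague-Dawley females (180–220 g) mated with proven-fertile males. Compounds given orally as a gum acacia suspension on days 1–5 post-coitum, 5–7 animals per group. Vehicle-only group served as control.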

Rattus norvegicus [8] = experiment: Estrogenic activity in Sprague-Dawley rat assessed as increase in uterine weight administered as po daily once for 3 days relative to control; format: functional; parameters: concentration or dose not given beside the values; method in brief: as §2
Bone marrow cell [9] = experiment: Osteoclastogenesis activity in BALB/c mouse bone marrow cells assessed as inhibition of RANK-induced TRAP gene expression at 1 uM after 7 days by RT-PCR analysis; format: functional, cell-based; method in brief: as §1
Rattus norvegicus [10] = species: Rattus norvegicus; experiment: Displacement of [3H]-estradiol from estrogen receptor in rat uteri after 18 hrs by scintillation counting relative to 17beta-estradiol
Method in brief: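 Cytosol from uteri of immature 20–21-day-old rats, in TEA buffer pH 7.4 (10 mM Tris, 1.5 mM EDTA, 0.02% azide). Incubated in triplicate with fixed 3H-estradiol ± competitor (DMF ≤5% final) for 18 h at 4 °C. Free ligand removed with dextran-coated charcoal (15 min, 800g 10 min), then supernatant counted. RBA taken at 50% inhibition from the bound-versus-log concentration plot.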

HEK293 = experiment: Antiproliferative activity against human HEK293 cells after 48 hrs by MTT assay; format: cell-based; settings: HEK293, 48 h; method in brief: as §3

pIC50 (MDA-MB-231) | pIC50 (MCF7) | RBA (Rattus norvegicus [10]) | Structure (SMILES) | inhibition (Bone marrow cell [1]) | inhibition (INH) (Rattus norvegicus [2]) | T/C (Bone [3]) | inhibition (Bone marrow cell [4]) | inhibition (Bone marrow cell [5]) | pIC50 (Ishikawa) | inhibition (INH) (Bone [6]) | Activity (Rattus norvegicus [7]) | Activity (Rattus norvegicus [8]) | inhibition (Bone marrow cell [9]) | pIC50 (HEK293)
4.47 | 4.68 | 2.67% | COc1ccc(C(CC(=O)c2ccccc2)Sc2ccccc2)cc1 (stereo not given) | Active | 18% | 0.784 | Active | Active | 4.59 | 21.6% | inactive | 192% | Active | –
4.24 | 4.62 | 1.25% | O=C(CC(Sc1ccccc1)c1ccccc1)c1ccccc1 (stereo not given) | Active | 16% | 0.562 | Active | Active | 4.70 | 43.8% | inactive | 185% | Active | –
4.51 | 4.77 | 2.21% | COc1ccc(C(=O)CC(Sc2ccccc2)c2ccc(OC)cc2)cc1 (stereo not given) | Active | 16% | 0.61 | Active | Active | 4.80 | 39% | inactive | 187% | Active | 4.42
